Measurements published in paper PMC10401071 (Cancer Discovery, 2023).
Where two headings read alike, the source gives them in different places.

Legend:
[1] = Pharmacokinetic analysis of blood samples after oral brigimadlin; type: in vivo, human; settings: for AUC(0-inf) / Cmax: oral
Outline: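 Oral test compound given to patients with advanced solid tumours, on day 1 of 21-day cycles or days 1 and 8 of 28-day cycles. Cycle 1 blood taken 5 min pre-dose, 1–8 h post-dose on day 1, then once on days 2, 3, 4, 5 and 8. Later cycles: pre-dose and 6 h, day 2, plus days 3 and 8 in cycle 2. Cmax and AUC by noncompartmental analysis.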

[2] = type: in vivo, human
Outline: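 Adults with advanced solid tumours (ECOG 0–1; TP53 wild-type or unknown) received oral test compound on day 1 of 21-day cycles or days 1 and 8 of 28-day cycles, until progression or unacceptable toxicity. Antiemetic prophylaxis followed guidelines. AE incidence and severity were graded per NCI CTCAE v5.0 and summarised descriptively.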

In the case of `Cc1c(C(=O)O)ccc2c3n(nc12)[C@@H]1[C@H](C3)N(CC2CC2)[C@@]2(C(=O)Nc3cc(Cl)ccc32)[C@H]1c1cccc(Cl)c1F` [brigimadlin], the “dose linearity of plasma exposure (Cmax and AUC0-inf)” value ([1]; after the first dose, both arms, dose range 5 to 80 mg) is reported as “no significant deviation from linearity”, the “dose linearity of plasma exposure (Cmax and AUC0-inf)” value ([1]; dose range 10 to 60 mg) is reported as “no significant deviation from linearity” and the AUC(0-inf) ([1]; human, plasma, 60 mg) is reported as 121 µM·h. For the same compound, the Cmax ([1]; human, plasma, 60 mg) was 2.48 µM, the AUC(0-inf) ([1]; human, plasma, 80 mg) was 339 µM·h and the Cmax ([1]; human, plasma, 80 mg) was 4.8 µM. The half-life ([1]; human, plasma, po, half-life, patients, as summarised in Discussion) was 30 to 60 h, the “Any AE” value ([2]; All patients (N = 54)) was 54 (100.0) n (%) and the “Any AE (any cause) leading to study drug discontinuation” value ([2]; All patients (N = 54)) was 3 (5.6) n (%). The “Any AE (any cause) leading to study drug dose reduction” value ([2]; All patients (N = 54)) was 19 (35.2) n (%), the “Any TRAE” value ([2]; All patients (N = 54)) was 50 (92.6) n (%) and the “Any grade ≥3 AE” value ([2]; All patients (N = 54)) was 33 (61.1) n (%). The “Any grade ≥3 TRAE” value ([2]; All patients (N = 54)) was 25 (46.3) n (%), the “Serious AEs (any cause)” value ([2]; All patients (N = 54)) was 18 (33.3) n (%) and the “TRAE Alopecia, All grades” value ([2]; All patients (N = 54)) was 12 (22.2) n (%). The “TRAE Alopecia, Grade ≥3” value ([2]; All patients (N = 54)) was 0 n (%), the “TRAE Anemia, All grades” value ([2]; All patients (N = 54)) was 16 (29.6) n (%) and the “TRAE Anemia, Grade ≥3” value ([2]; All patients (N = 54)) was 5 (9.3) n (%). The “TRAE Decreased appetite, All grades” value ([2]; All patients (N = 54)) was 17 (31.5) n (%), the “TRAE Decreased appetite, Grade ≥3” value ([2]; All patients (N = 54)) was 0 n (%) and the “TRAE Decreased lymphocyte count, All grades” value ([2]; All patients (N = 54)) was 7 (13.0) n (%). For the same compound, the “TRAE Decreased lymphocyte count, Grade ≥3” value ([2]; All patients (N = 54)) was 4 (7.4) n (%), the “TRAE Decreased weight, All grades” value ([2]; All patients (N = 54)) was 4 (7.4) n (%) and the “TRAE Decreased weight, Grade ≥3” value ([2]; All patients (N = 54)) was 0 n (%). The “TRAE Decreased white blood cell count, All grades” value ([2]; All patients (N = 54)) was 13 (24.1) n (%), the “TRAE Decreased white blood cell count, Grade ≥3” value ([2]; All patients (N = 54)) was 7 (13.0) n (%) and the “TRAE Diarrhea, All grades” value ([2]; All patients (N = 54)) was 16 (29.6) n (%). For the same compound, the “TRAE Diarrhea, Grade ≥3” value ([2]; All patients (N = 54)) was 0 n (%), the “TRAE Dysgeusia, All grades” value ([2]; All patients (N = 54)) was 10 (18.5) n (%) and the “TRAE Dysgeusia, Grade ≥3” value ([2]; All patients (N = 54)) was 0 n (%). The “TRAE Fatigue, All grades” value ([2]; All patients (N = 54)) was 25 (46.3) n (%), the “TRAE Fatigue, Grade ≥3” value ([2]; All patients (N = 54)) was 1 (1.9) n (%) and the “TRAE Gastroesophageal reflux disease, All grades” value ([2]; All patients (N = 54)) was 5 (9.3) n (%). The “TRAE Gastroesophageal reflux disease, Grade ≥3” value ([2]; All patients (N = 54)) was 0 n (%), the “TRAE Increased alanine aminotransferase, All grades” value ([2]; All patients (N = 54)) was 3 (5.6) n (%) and the “TRAE Increased alanine aminotransferase, Grade ≥3” value ([2]; All patients (N = 54)) was 0 n (%). For the same compound, the “TRAE Increased aspartate aminotransferase, All grades” value ([2]; All patients (N = 54)) was 5 (9.3) n (%), the “TRAE Increased aspartate aminotransferase, Grade ≥3” value ([2]; All patients (N = 54)) was 0 n (%) and the “TRAE Nausea, All grades” value ([2]; All patients (N = 54)) was 40 (74.1) n (%). The “TRAE Nausea, Grade ≥3” value ([2]; All patients (N = 54)) was 4 (7.4) n (%), the “TRAE Neutropenia, All grades” value ([2]; All patients (N = 54)) was 16 (29.6) n (%) and the “TRAE Neutropenia, Grade ≥3” value ([2]; All patients (N = 54)) was 13 (24.1) n (%). The “TRAE Thrombocytopenia, All grades” value ([2]; All patients (N = 54)) was 24 (44.4) n (%), the “TRAE Thrombocytopenia, Grade ≥3” value ([2]; All patients (N = 54)) was 14 (25.9) n (%) and the “TRAE Vomiting, All grades” value ([2]; All patients (N = 54)) was 28 (51.9) n (%). For the same compound, the “TRAE Vomiting, Grade ≥3” value ([2]; All patients (N = 54)) was 1 (1.9) n (%), the “patients with neutropenia leading to dose reduction” value ([2]; D1D8q4w) was “four” and the “patients with thrombocytopenia leading to dose reduction” value ([2]; D1D8q4w) was “four”. For the same compound, the “serious AE thrombocytopenia” value ([2]; D1D8q4w) was “three”, the “Any AE” value ([2]; D1D8q4w (n = 25)) was 25 (100.0) n (%) and the “Any AE (any cause) leading to study drug discontinuation” value ([2]; D1D8q4w (n = 25)) was 1 (4.0) n (%). The “Any AE (any cause) leading to study drug dose reduction” value ([2]; D1D8q4w (n = 25)) was 8 (32.0) n (%), the “Any TRAE” value ([2]; D1D8q4w (n = 25)) was 23 (92.0) n (%) and the “Any grade ≥3 AE” value ([2]; D1D8q4w (n = 25)) was 12 (48.0) n (%). For the same compound, the “Any grade ≥3 TRAE” value ([2]; D1D8q4w (n = 25)) was 8 (32.0) n (%), the “Serious AEs (any cause)” value ([2]; D1D8q4w (n = 25)) was 9 (36.0) n (%) and the “TRAE Alopecia, All grades” value ([2]; D1D8q4w (n = 25)) was 6 (24.0) n (%). The “TRAE Alopecia, Grade ≥3” value ([2]; D1D8q4w (n = 25)) was 0 n (%), the “TRAE Anemia, All grades” value ([2]; D1D8q4w (n = 25)) was 4 (16.0) n (%) and the “TRAE Anemia, Grade ≥3” value ([2]; D1D8q4w (n = 25)) was 2 (8.0) n (%). The “TRAE Decreased appetite, All grades” value ([2]; D1D8q4w (n = 25)) was 7 (28.0) n (%), the “TRAE Decreased appetite, Grade ≥3” value ([2]; D1D8q4w (n = 25)) was 0 n (%) and the “TRAE Decreased lymphocyte count, All grades” value ([2]; D1D8q4w (n = 25)) was 2 (8.0) n (%). For the same compound, the “TRAE Decreased lymphocyte count, Grade ≥3” value ([2]; D1D8q4w (n = 25)) was 1 (4.0) n (%), the “TRAE Decreased weight, Grade ≥3” value ([2]; D1D8q4w (n = 25)) was 0 n (%) and the “TRAE Decreased white blood cell count, All grades” value ([2]; D1D8q4w (n = 25)) was 4 (16.0) n (%). For the same compound, the “TRAE Decreased white blood cell count, Grade ≥3” value ([2]; D1D8q4w (n = 25)) was 2 (8.0) n (%), the “TRAE Diarrhea, All grades” value ([2]; D1D8q4w (n = 25)) was 8 (32.0) n (%) and the “TRAE Diarrhea, Grade ≥3” value ([2]; D1D8q4w (n = 25)) was 0 n (%). For the same compound, the “TRAE Dysgeusia, All grades” value ([2]; D1D8q4w (n = 25)) was 5 (20.0) n (%).
